Shown is part of a subset that was picked to be rich in hits.
T cruzi growth-1: T. cruzi proliferation inhibition; 77,000 compounds, 5.9% hits; T. cruzi beta-gal in NIH3T3, GalScreen luminescence, 90 h; inhibition, % at 8.34 µM; AID 624255;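 active = mean inhibition above about 93%, with at least 55% of replicates each passing it, limit read from the data, passing the limit was not always enough; inconclusive = only one of those two conditions holds; inactive = neither condition holds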
IDH1 R132H inh: blocks human IDH1 R132H reductase activity. O75874. AID 624101. diaphorase/resazurin fluorescence, 60 min. 70,000 compounds, 0.18% hits. inhibition, % at 10 µM; in the data active = inhibition above about 34%; inconclusive = no clear call, values can overlap the other calls; inactive = below about 11%;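 also: 0% = DMSO and 100% = no enzyme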
KDM4C inh: KDM4C (human) demethylase inhibition; 96,000 compounds, 0.15% hits; AID 720574; inhibition, % at 12.5 µM; GST-KDM4C 2-372, H3K9me3 peptide, LANCE TR-FRET;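 active = mean replicate inhibition above about 25%, with at least 55% of replicates also reaching it, limit read from the data, passing the limit was not always enough; inconclusive = only one of those two conditions met; inactive = neither condition met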
Target sequence (Q9H3R0 2-372 limits assumed): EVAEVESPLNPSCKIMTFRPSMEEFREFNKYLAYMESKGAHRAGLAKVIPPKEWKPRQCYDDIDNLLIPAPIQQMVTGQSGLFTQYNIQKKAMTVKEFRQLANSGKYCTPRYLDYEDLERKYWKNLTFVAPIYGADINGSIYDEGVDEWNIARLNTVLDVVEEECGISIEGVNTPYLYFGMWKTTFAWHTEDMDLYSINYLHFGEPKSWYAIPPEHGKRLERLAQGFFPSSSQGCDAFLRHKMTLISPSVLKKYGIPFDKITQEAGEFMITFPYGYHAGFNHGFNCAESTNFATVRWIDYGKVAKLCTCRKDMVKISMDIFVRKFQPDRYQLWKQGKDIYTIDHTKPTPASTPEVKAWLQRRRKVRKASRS
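System: N-terminal GST-fused human GASC-1 (KDM4C) fragment, residues 2-372; amount: enzyme final amount 10 nM; incubation: reaction 30 min RT, detection step 1 h RT; medium: HEPES buffer, pH 7.5, plus ascorbate; technique: LANCE TR-FRET, Eu antibody, ULight-streptavidin, EDTA, ex 340 nm, em 618/671 nm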
T cruzi growth-2: blocks T. cruzi growth in NIH3T3 host cells; T. cruzi beta-gal in NIH3T3, GalScreen luminescence, 90 h; AID 651739; shares compounds with T cruzi growth-1; inhibition, % at 8.35 µM; 5,600 compounds, 72% hits;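 active = mean replicate inhibition above about 95% and at least 55% of replicates individually reaching it, limit read from the data; inconclusive = only one of the two criteria is met; inactive = neither criterion is met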
T cruzi growth-3: Trypanosoma cruzi proliferation inhibition | shares compounds with T cruzi growth-1 | AID 651740 | inhibition, % at 2.09 µM | 5,600 compounds, 21% hits | T. cruzi beta-gal in NIH3T3, GalScreen luminescence, 90 h;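 active = mean inhibition above about 95%, with at least 55% of replicates also reaching it, limit read from the data; inconclusive = meets just one of the two conditions; inactive = meets neither condition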;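 also: plate controls were neutral control median for no effect and positive control median for full effect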
NIH3T3 tox: kills mouse NIH/3T3 fibroblasts. cytotoxicity (signal decrease), % at 8.35 µM. AID 651742. 5,600 compounds, 14% hits. shares compounds with T cruzi growth-1. NIH/3T3 viability, CellTiter-Glo ATP luminescence, 90 h;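 active = mean signal decrease across replicates above about 35% based on untreated-well scatter, with enough replicates individually passing, limit read from the data; inconclusive = no rule stated though some were filed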;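 also: 0% = median of neutral control wells and 100% = median of positive control wells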
3T3 cytotox 2: NIH/3T3 (mouse) viability loss; NIH/3T3 viability, CellTiter-Glo ATP luminescence, 90 h; inhibition, % at 24.9 µM; shares compounds with T cruzi growth-1; 5,600 compounds, 56% hits;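 active = mean loss of cell viability signal at or above a set limit, and enough replicates individually reaching it; inconclusive = meets only the mean limit or only the replicate share; inactive = meets neither condition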;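 also: 0% = median of neutral control wells and 100% = median of positive control wells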
* hit, by the source's call; ? = inconclusive; nt = not tested or not shown.

SMILES | T cruzi growth-1 | IDH1 R132H inh | KDM4C inh | T cruzi growth-2 | T cruzi growth-3 | NIH3T3 tox | 3T3 cytotox 2
Cc1ccc(-c2ccc3c(c2)O[C@H](CN(C)C(=O)C2CCC2)[C@H](C)CN([C@@H](C)CO)S3(=O)=O)cc1 | 121* | nt | 2 | 83 | 73 | 41* | 78*
CN(C)C(=O)c1cccc(-c2ccc(C3[C@@H]4CN(S(=O)(=O)c5ccccc5)C[C@H]3N4)cc2)c1 (stereo not given in full) | nt | nt | -1 | nt | nt | nt | nt
C/C=C/c1cnc2c(c1)C(=O)N([C@H](C)CO)C[C@H](C)[C@H](CN(C)S(=O)(=O)c1ccc(C)cc1)O2 | 20 | 1 | -2 | nt | nt | nt | nt
CC(C)(C)[S@](=O)N1Cc2cc(C(=O)NCc3ccc4c(c3)OCO4)nc(-c3cccc(-c4cccnc4)c3)c2[C@@H]1CCO | 95 | -1 | 1 | nt | nt | nt | nt
O=C(CSc1nc2c(c(C(F)(F)F)n1)CCc1ccccc1-2)Nc1ccc(Cl)cc1 | nt | 0 | nt | nt | nt | nt | nt
COc1ccc(CN(C)C[C@@H]2OCCCC[C@@H](C)Oc3ccc(NS(=O)(=O)c4ccc(Cl)cc4)cc3C(=O)N([C@H](C)CO)C[C@H]2C)cc1 | ? | 0 | -1 | 105* | 84 | 27 | 103*
CCOC(=O)c1c(NC(=O)c2ccc(C)c(S(=O)(=O)N3CCOCC3)c2)sc(C)c1C | nt | 0 | nt | nt | nt | nt | nt
COc1ccc(NC(=O)Nc2ccc3c(c2)CC(=O)N([C@H](C)CO)C[C@@H](C)[C@H](CN(C)CC2CC2)O3)cc1 | 20 | 2 | 0 | nt | nt | nt | nt
O=C(CSc1nnc(-c2ccc(Br)cc2)o1)Nc1ccc(Cl)cc1Cl | nt | 0 | nt | nt | nt | nt | nt
Cc1ccccc1S(=O)(=O)N1C[C@@H](O)COC[C@@H]2O[C@H](CC(=O)N3CCN(C)CC3)CC[C@H]21 | ? | nt | -3 | -27 | -15 | -5 | 2
C[C@@H]1CN([C@H](C)CO)C(=O)c2ccccc2-c2ccccc2CO[C@H]1CN(C)S(=O)(=O)c1ccccc1 | 34 | nt | -1 | nt | nt | nt | nt
Cc1cc(C(=O)Nc2ccc3c(c2)C(=O)N(C)[C@@H]2CC[C@@H](CC(=O)N[C@H](C)c4ccccc4)O[C@@H]2CO3)no1 | 23 | nt | 0 | nt | nt | nt | nt
COc1ccc(CN(C)C[C@@H]2OCCCC[C@@H](C)Oc3ccc(NC(=O)Nc4ccc5c(c4)OCO5)cc3C(=O)N([C@@H](C)CO)C[C@@H]2C)cc1 | ? | 2 | 0 | 108* | 98* | 12 | 53*
O=C(C[C@H]1CC[C@@H]2[C@H](COC[C@@H](O)CN2Cc2ccc(Oc3ccccc3)cc2)O1)N1CCN(c2ccccc2)CC1 | 130* | nt | 1 | 89 | 70 | 17 | 91*
C[C@@H]1CN([C@@H](C)CO)C(=O)c2cc(NC(=O)C3CC3)ccc2O[C@H]1CN(C)Cc1ccccc1 | 17 | 2 | 4 | nt | nt | nt | nt
C[C@H](CO)N1C[C@H](C)[C@@H](CN(C)Cc2ccccc2)OCCCC[C@H](C)Oc2ccc(NC(=O)Nc3cccc4ccccc34)cc2C1=O | nt | nt | -2 | nt | nt | nt | nt
COc1ccc(S(=O)(=O)N(C)C[C@H]2OCCCC[C@@H](C)Oc3ccc(NS(=O)(=O)c4ccc(F)cc4)cc3C(=O)N([C@@H](C)CO)C[C@H]2C)cc1 | 100* | 3 | 1 | 99* | 75 | -16 | -15
COc1cccc(C(=O)Nc2ccc3c(c2)C(=O)N(C)[C@H]2CC[C@@H](CC(=O)NCc4ccc(F)cc4)O[C@@H]2CO3)c1 | 41 | nt | -2 | nt | nt | nt | nt
CC(=O)N(C)C[C@H]1Oc2ncc(-c3cncnc3)cc2C(=O)N([C@@H](C)CO)C[C@H]1C | -7 | 2 | -1 | nt | nt | nt | nt
Cc1ccc(S(=O)(=O)N(C)C[C@@H]2OCCCC[C@@H](C)Oc3ccc(NC(=O)Cc4ccccc4)cc3C(=O)N([C@H](C)CO)C[C@@H]2C)cc1 | 53 | nt | -1 | nt | nt | nt | nt
COc1cccc(-c2ccc([C@H]3[C@@H](CO)N4CCCCN(C(=O)c5ccc(F)cc5)C[C@H]34)cc2)c1 | 108* | nt | 0 | 108* | 94 | -18 | 104*
C[C@@H]1CN([C@@H](C)CO)C(=O)c2cc(NC(=O)c3ccccc3)ccc2O[C@@H](C)CCCCO[C@@H]1CN(C)Cc1ccccc1 | 90 | nt | -1 | nt | nt | nt | nt
COc1ccc(NC(=O)Nc2ccc3c(c2)C(=O)N([C@H](C)CO)C[C@@H](C)[C@H](CN(C)C(=O)Nc2ccc(OC)cc2)O3)cc1 | -2 | -10 | -1 | nt | nt | nt | nt
Cc1ccc(-c2ccc([C@H]3[C@@H](CO)N4CCCCN(C(=O)Nc5cccc(F)c5)C[C@H]34)cc2)cc1 | 107* | nt | 13 | 109* | 115* | 119* | 105*
COc1ccc(NC(=O)Nc2ccc3c(c2)C(=O)N([C@@H](C)CO)C[C@H](C)[C@@H](CN(C)Cc2ccc(Cl)c(Cl)c2)OCCCC[C@H](C)O3)cc1 | 124* | 2 | 0 | 99* | 113* | 16 | 21

Screening data deposited in PubChem BioAssay by Broad Institute.
